Source: ChEMBL document CHEMBL3603753, “Carbamoyl Triazoles, Known Serine Protease Inhibitors, Are a Potent New Class of Antimalarials” (J Med Chem, 2015)
pIC50: −log10 of the molar value. ≈ marks a conversion by molar mass, not a printed value. Calls of active or inactive are those of the source. The rule behind the calls is not given here.

What was measured:
[1] = Kinetic solubility of the compound by chemoluminescent nitrogen detection kinetic solubility assay; assay type: physicochemical; conditions: read-out: Kinetic_solubility
HepG2 = assay: Cytotoxicity against human HepG2 cells; assay type: cell-based
[2] = Half life in mouse liver microsomes; assay type: ADME
Plasmodium falciparum [3] = assay: Antimalarial activity against Plasmodium falciparum 3D7 infected in erythrocytes incubated for 48 hrs by [3H]hypoxanthine incorporation assay; assay type: functional, organism-based
Plasmodium falciparum [4] = assay: Antimalarial activity against Plasmodium falciparum infected in humanized SCID mouse model of malaria infection assessed as induction of phenotypic changes in parasite at 217 mg/kg, po measured 96 hrs post dose by microscopic and flow cytometry method; assay type: functional, organism-based
Procedure, shortened: (§1)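 P. falciparum-infected humanized mice, standard four-day test; compound given orally at several doses, vehicle (n = 4) and oral chloroquine 10 mg·kg⁻¹ (n = 2) as controls. Parasitemia followed per mouse. Peripheral blood sampled 96 h after starting treatment and analysed by microscopy and by flow cytometry gating infected human erythrocytes.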

Plasmodium falciparum [5] = assay: Antimalarial activity against Plasmodium falciparum infected in humanized SCID mouse model of malaria infection assessed as induction of altered rings in parasite at 217 mg/kg, po measured 96 hrs post dose by microscopic and flow cytometry method; assay type: functional, organism-based; procedure, shortened: as §1
Plasmodium falciparum [6] = assay: Antimalarial activity against Plasmodium falciparum infected in humanized SCID mouse model of malaria infection assessed as induction of abnormal trophozoites with hemozoin granules and pyknotic cells in parasite at 217 mg/kg, po measured 96 hrs post dose by microscopic and flow cytometry method; assay type: functional, organism-based; procedure, shortened: as §1
Blood = assay: Drug level in blood of Plasmodium falciparum infected humanized SCID mouse model of malaria infection at 217 mg/kg, po measured 96 hrs post dose; assay type: ADME, organism-based; conditions: in vivo
Plasmodium falciparum [7] = assay: Antimalarial activity against Plasmodium Plasmodium falciparum infected in orally dosed humanized SCID mouse model of malaria infection; assay type: functional; conditions: po; procedure, shortened: as §1
[8] = target: T1, Subtilisin-like protease 1 (Plasmodium falciparum, UniProt O61142); assay: Inhibition of Plasmodium falciparum recombinant SUB1 using SERA4st1F-6R12 substrate incubated for 55 mins by fluorescence spectrophotometry
T1 sequence (O61142 whole entry): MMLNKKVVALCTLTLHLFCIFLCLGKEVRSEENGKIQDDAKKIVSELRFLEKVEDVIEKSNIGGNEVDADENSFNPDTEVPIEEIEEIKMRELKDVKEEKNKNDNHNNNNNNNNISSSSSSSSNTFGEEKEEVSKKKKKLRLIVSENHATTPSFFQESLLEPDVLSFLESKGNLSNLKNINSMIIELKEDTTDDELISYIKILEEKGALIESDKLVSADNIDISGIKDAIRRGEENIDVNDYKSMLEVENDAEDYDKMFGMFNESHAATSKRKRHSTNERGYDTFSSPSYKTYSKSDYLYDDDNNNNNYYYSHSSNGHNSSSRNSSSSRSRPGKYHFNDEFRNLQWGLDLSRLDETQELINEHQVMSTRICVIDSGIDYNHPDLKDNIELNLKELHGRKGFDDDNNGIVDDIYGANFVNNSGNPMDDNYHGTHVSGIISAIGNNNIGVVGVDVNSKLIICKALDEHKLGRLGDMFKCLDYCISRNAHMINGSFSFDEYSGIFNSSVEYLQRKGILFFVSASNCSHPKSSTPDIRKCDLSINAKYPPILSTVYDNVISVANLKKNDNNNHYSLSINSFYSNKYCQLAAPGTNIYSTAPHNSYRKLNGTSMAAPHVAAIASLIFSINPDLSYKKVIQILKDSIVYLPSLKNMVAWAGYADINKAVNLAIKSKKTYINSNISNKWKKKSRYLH

Plasmodium falciparum [9] = assay: Antimalarial activity against Plasmodium falciparum infected in erythrocytes assessed as young trophozoites level at 10 times antimalarial IC50 level incubated for 24 and 48 hrs by Giemsa staining based microsocpy

COc1ccc(CN(C)C(=O)n2cnc(S(=O)(=O)[C@@H]3C[C@H]4CC[C@@H]3C4)n2)cc1
solubility kinetic [1]: 125 µM (≈ 50.6 µg/mL) | pIC50 (HepG2): < 4.00 | half-life [2]: 22.6 min | pIC50 (Plasmodium falciparum [3]): 8.00 | Activity (Plasmodium falciparum [4]): Active | Activity (Plasmodium falciparum [5]): Active | Activity (Plasmodium falciparum [6]): Active | Drug uptake (Blood): Not Active | ED50 (Plasmodium falciparum [7]): 100 mg/kg | ED90 (Plasmodium falciparum [7]): 150 mg/kg | IC50 [8]: Not Active | Activity (Plasmodium falciparum [9]): Active
